Test results as given in ChEMBL document CHEMBL1671691 (Antimicrob Agents Chemother, 2010).

Tested on: Influenza A virus
Test: Antiviral activity against adamantane-, oseltamivir-, zanamivir-susceptible Influenza A virus (A/Georgia/17/2006(H1N1)) infected in MDCK cells assessed as inhibition of viral replication after 3 days by microscopic analysis using crystal violet stain
Format: functional, organism-based
Conditions: 72 h
In short: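 Confluent MDCK-ATCC monolayers infected with virus diluted to give 15–45 plaques/well. Adsorption 1 h at 37°C without drug, then washed. Overlaid with 0.8% agarose in MEM containing drug plus TPCK-trypsin: 3 μg/ml for seasonal viruses, 2 μg/ml for 2009 A(H1N1). Incubated 3 days at 37°C, 5% CO2. Ethanol-fixed, crystal violet-stained, plaques counted. EC50 by curve fit; duplicates on three occasions, mean ± SD.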

NC(=O)c1ncn([C@@H]2O[C@H](CO)[C@@H](O)[C@H]2O)n1 [RIBAVIRIN]
EC50: 4.92 µM
